Results from different studies.
Protocols differ between the studies behind these lines.
CDK7: Cyclin-dependent kinase 7 (CDK7, Homo sapiens, UniProt P50613)
PTGER4: Prostaglandin E2 receptor EP4 subtype (PTGER4, Homo sapiens, UniProt P35408)
ACSL4: Long-chain-fatty-acid--CoA ligase 4 (ACSL4, Homo sapiens, UniProt O60488)

| Structure (SMILES) | target | observed | mode | technique | concentration | quantity | result |
| --- | --- | --- | --- | --- | --- | --- | --- |
| C1=C/COCc2cc(ccc2OCCN2CCCC2)Nc2nccc(n2)-c2cccc(c2)COC/1 | Serine/threonine-protein kinase MAK (MAK, Homo sapiens, UniProt P20794) | binding | – | – | 0.1 µM | remaining binding | 100% |
| O=C(/C=C/c1ccc(O)c(O)c1)O[C@H](Cc1ccc(O)c(O)c1)C(=O)O | Peroxiredoxin-1 (PRDX1, Homo sapiens, UniProt Q06830) | thermal stability | – | DSF | 800 µM | ΔTm | 9.31 °C |
| Cc1cc(S(=O)(=O)N[C@H]2CC[C@H](CN3CCN(c4ccc(C5CCC(=O)NC5=O)cc4F)CC3)CC2)ccc1Nc1ncc(C(F)(F)F)c(N2CCC[C@](C)(O)C2)n1 (stereo partly drawn) | CDK7 | binding | – | competition with immobilised ligand | 1 µM | remaining binding | 55% |
| C#Cc1cc(-c2cc(Nc3nc(N[C@@H](C)c4ccc(F)cn4)ncc3Cl)n[nH]2)ccc1C=O | Non-receptor tyrosine-protein kinase TNK1 (TNK1, Homo sapiens, UniProt Q13470) | enzyme activity | inhibitor | – | 0.2 µM | inhibition | 74.8% |
| C[C@]1(O)CCCN(c2nc(Nc3ccc(S(=O)(=O)N[C@H]4CC[C@H](CN5CCN(c6ccc(C7CCC(=O)NC7=O)cc6F)CC5)CC4)cc3F)ncc2C(F)(F)F)C1 (stereo partly drawn) | CDK7 | binding | – | competition with immobilised ligand | 1 µM | remaining binding | 85% |
| CCN1/C(=C/C(C)=O)Sc2ccc(F)cc21 | PTGER4 | ligand displacement | – | radioligand | 10 µM | inhibition | 4.39% |
| NC/C(=C\F)COc1cccc(Cn2c(=S)[nH]c(=O)c3[nH]cnc32)c1 | PTGER4 | ligand displacement | – | radioligand | 10 µM | inhibition | < 50% |
| COC(=O)/C=C/c1ccc(OCCN(C)C(=O)c2ccccc2)cc1 | ACSL4 | thermal stability | – | DSF | 5 µM | ΔTm | 5.3 °C |
| CN1CCc2c(c3ccccc3n2Cc2ccc(C(=O)NO)cc2)C1 | Protein deacetylase HDAC6 (HDAC6, Homo sapiens, UniProt Q9UBN7) | enzyme activity | inhibitor | fluorescence | 0.5 µM | inhibition | 94.8% |
| CC1(COc2ccc(CC3SC(=O)NC3=O)cc2)CCCCC1 (stereo not drawn) | ACSL4 | enzyme activity | inhibitor | – | 10 µM | inhibition | 20% |
| CNS(=O)(=O)c1ccc(Nc2ncc(C(F)(F)F)c(N3CCC[C@](C)(O)C3)n2)c(C)c1 | Serine/threonine-protein kinase RIO3 (RIOK3, Homo sapiens, UniProt O14730) | binding | – | competition with immobilised ligand | 1 µM | remaining binding | 99% |
| CCCCC(=O)Nc1ccc(-c2ccc3ncn(CCC)c(=O)c3c2)cn1 | Dual specificity protein kinase TTK (TTK, Homo sapiens, UniProt P33981) | binding | – | competition with immobilised ligand | 0.5 µM | remaining binding | 64% |
